# An excerpt weighted towards active compounds, which were near 1.9% of everything screened.
# PGC1a acetyl inh: PGC1a acetylation modulation, inhibitor mode; inhibition, % at 15.6 µM; 0.17% of 350,000 active; U2OS PGC1a acetylation, AlphaScreen anti-acetyl-lysine; with virally co-expressed GCN5 acetyltransferase;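 active means every replicate shows inhibition of at least 40%; inconclusive means mean inhibition at least 40% but some replicate below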
# F508del corr: correctors of CFTR F508del function in bronchial epithelial cells. 0.36% of 350,000 active. AID 720511. activity (quench increase), % at 7.58 µM. CFBE cells, YFP halide quenching; stimulated with forskolin plus potentiator P3; % fluorescence drop versus neutral controls;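 active means mean added fluorescence quench of at least 8% versus neutral control, with both replicates also reaching 8%; inconclusive means only one of the mean or replicate conditions met; inactive means mean below 8% and not both replicates reaching 8%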;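 further: cells transiently co-express mutant CFTR-F508del with the halide-sensitive YFP; corrector assay measuring rescue of mutant channel to the surface after 24 h compound exposure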
# DENV2 CPE rescue: inhibitors of DENV2 cytopathic effect. DENV2-infected cells, cytopathic effect rescue, plate reader. CPE inhibition, % at 9.99 µM. 1.7% of 350,000 active; in the data active means CPE inhibition above about 20%, passing the limit was not always enough; inconclusive means no clear call, values can overlap the other calls; tested in BHK-21 cells
# FN deposit inh: fibronectin deposition inhibition | AH1F fibroblasts, Alexa488-fibronectin deposition fluorescence, overnight | inhibition, % at 12.6 µM | 0.086% of 350,000 active | AID 743247;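 active means mean inhibition across replicates of 30% or more, regardless of how many single replicates reach that level; inconclusive means mean under 30% yet at least half of replicates reach 30%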
#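 Test system: AH1F fibroblast monolayer depositing Alexa488-labelled fibronectin into matrix. Input: 10000 cells per well. Technique: fluorescence, ex 485 nm, em 525 nm. Buffer or medium: DMEM plus 2% serum, read in PBS. Timing: 1 h cell adhesion before compound, then overnight fibronectin incubation. Compound: single dose, pinned. Read-out basis: inhibition from reduced deposited-fibronectin fluorescence.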
# Cneo AK release: Cryptococcus neoformans lysis via adenylate kinase release | 0.2% of 360,000 active | C. neoformans lysis, adenylate kinase release luminescence, 4 h; normalised: neutral wells 0, clomiphene wells 100 | lysis activity, % at 15 µM;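 active means mean lysis activity across replicates of at least 80%, whatever share of replicates individually reach that level; inactive means mean lysis activity below 80%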
#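 Test system: log-phase Cryptococcus neoformans yeast cells. Input: 5 × 10^6 yeast cells/mL. Medium: fresh YPD growth medium. Doses: single dose. Incubation: static 4 h at 37 °C with compound, 1 h detection. Measured by: luminescent adenylate kinase detection reagent. Read-out: signal increase indicating cell lysis. Benchmarks: Clomiphene.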
# Xi reactivation: reactivates the inactive X chromosome in mouse fibroblasts; XiGFP mouse fibroblasts, % GFP-positive cells imaging, 3 d; cells co-treated with 5-aza-dC sensitizer; scaled so ellipticine positive control = 100%; activation, % at 7.58 µM; 0.055% of 360,000 active;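 active means mean normalized replicate activation at least 10% and every replicate at or above 10%; inconclusive means only one of the two criteria met; inactive means mean below 10% and not all replicates reach 10%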
#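 System: 68-5-11 XiGFP fibroblast line; Timing: 3 days compound exposure; Compound dosing: one concentration, pinned; Benchmarks: positive control ellipticine, 6 µM final; Buffer or medium: DMEM containing 5-aza-dC.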
# C2C12 COX5a inh: C2C12 myotube COX5a expression inhibition | shares compounds with PGC1a acetyl inh | C2C12 myotubes PGC-1a adenovirus, COX5a qPCR | maximal activity, % | 45 tested, under 10 active;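 active means fitted dose curve reaching 40% activity at or below the highest valid dose tested; inconclusive means flat fit between 30% and 70%, or an unusable fit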
# AID743468: change in PGC-1a target gene PDK4 expression, dose response, C2C12 myotubes, RT-qPCR, cherry-pick. PGC-1a adenovirus, PDK4 mRNA qPCR. 45 tested, under 10 active. AID 743468. shares compounds with PGC1a acetyl inh. PDK4 expression increase, % at 19.5 µM;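 active means fitted curve reaching a 40% PDK4 expression rise at or below the top valid tested dose; inconclusive means no clear call, values can overlap the other calls; inactive means the rest, including shifts the wrong way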
# Hits are given with their value; . = inactive; ? = inconclusive; / = not tested or not shown; ! = a repeat was not active.
SMILES,PGC1a acetyl inh,F508del corr,DENV2 CPE rescue,FN deposit inh,Cneo AK release,Xi reactivation,others
O=C(C[C@@H]1CC[C@@H]2[C@H](COC[C@H](O)CN2CCc2ccccc2)O1)N1CCC(Cc2ccccc2)CC1,.,.,.,.,.,.,
C[C@H]1CN([C@@H](C)CO)C(=O)c2cc(NS(=O)(=O)c3ccc(F)cc3)ccc2O[C@H]1CN(C)Cc1ccc(C(=O)O)cc1,.,.,.,.,.,.,
COc1ccc(C(=O)Nc2cccc(NC(=O)c3ccc(OC)c(OC)c3)n2)cc1OC,61,.,.,.,.,.,C2C12 COX5a inh=.;AID743468=44
CC(=O)N1Cc2cc(C(=O)NCC(F)(F)F)nc(-c3cccc(-c4cccnc4)c3)c2[C@H]1CCO,/,.,.,.,/,.,
O=C(Nc1ccc(Br)cc1F)C1CCN(c2nnc(-n3cccc3)s2)CC1,/,.,25.6,.,.,.,
CCN(CC(=O)NCc1ccc(Cl)cc1)C(=O)CSCC(=O)Nc1ccc(C)cc1,.,.,.,.,.,.,C2C12 COX5a inh=.;AID743468=.
C#CCN(C[C@@H]1[C@@H](OC(=O)NCCCCCC)[C@@H](OC(=O)NCCCCCC)Cn2c(=O)ccc(=O)n21)S(=O)(=O)c1ccc(C)cc1,92,.,.,.,.,.,C2C12 COX5a inh=.;AID743468=88
COCCSc1ccccc1C(=O)Nc1cc(C)on1,?,.,.,/,.,/,C2C12 COX5a inh=.;AID743468=.
CO[C@H]1CN(C)C(=O)c2ccc(NC(=O)Nc3cccc(F)c3)cc2OC[C@H](C)NC[C@H]1C,.,.,.,.,.,.,
CCOc1ccc(N2C(=O)Cc3ccccc3C2=O)cc1,43,.,.,.,.,.,
COc1ccc2c3c([nH]c2c1)[C@H](CO)NCC31CN(S(=O)(=O)c2ccccc2)C1,/,/,/,/,/,.,
CCCNC(=O)N1[C@@H](CO)[C@H](c2ccccc2)[C@@H]1CNC(=O)c1cccc(F)c1,.,.,.,.,.,.,
Cc1ccccc1-n1nnnc1Sc1nnnn1-c1ccccc1,?,/,/,/,.,/,C2C12 COX5a inh=.;AID743468=.
N#C[C@H]1[C@H](c2ccc(C3=CCCCC3)cc2)[C@@H](CO)N1C(=O)NC1CCCCC1,.,10.1,.,.,.,.,
O=C1C(Cl)=C(Nc2ccc3cn[nH]c3c2)C(=O)c2ccccc21,54.7,.,.,71.0,.,.,
C[C@H]1CN([C@@H](C)CO)C(=O)Cc2cc(NC(=O)CCCCCC(=O)Nc3ccccc3N)ccc2O[C@H]1CN(C)S(=O)(=O)c1ccc(F)cc1,.,.,.,/,.,.,
COc1ccccc1C#Cc1ccc([C@H]2[C@H](C#N)N(C(=O)C3CCCC3)[C@H]2CO)cc1,65,.,.,.,/,.,C2C12 COX5a inh=.;AID743468=.
C[C@@H]1CN([C@H](C)CO)C(=O)c2cccc(NS(=O)(=O)c3ccccc3)c2O[C@H]1CN(C)C(=O)Nc1ccc2c(c1)OCO2,.,.,.,/,.,.,
N#Cc1ccc(-c2ccc([C@@H]3[C@@H](CO)N4CCCCN(C(=O)Nc5ccc(F)cc5)C[C@@H]34)cc2)cc1,.,.,.,/,.,.,
COc1ccc(S(=O)(=O)Nc2ccc3c(c2)C(=O)N([C@@H](C)CO)C[C@H](C)[C@H](CN(C)C(=O)Nc2ccc(C(F)(F)F)cc2)OCCCC[C@@H](C)O3)cc1,.,.,.,.,.,.,
CCCNC(=O)C[C@@H]1CC[C@H]2[C@@H](COc3ccc(NC(=O)c4cccc(OC)c4)cc3C(=O)N2C)O1,.,.,46.0,.,.,.,
CCN1CCN(Cc2ccc(NC(=O)c3ccc(C)c(NC(=O)c4c[nH]c5cc(C(F)(F)F)ccc5c4=O)c3)cc2C(F)(F)F)CC1,78!,.,.,.,.,.,C2C12 COX5a inh=.;AID743468=.
Cc1ccc(Cn2ncc(Cl)c(Cl)c2=O)cc1,.,/,.,.,.,.,C2C12 COX5a inh=.;AID743468=.
N#C/C(=C\c1ccc([N+](=O)[O-])o1)c1nc2ccccc2[nH]1,/,/,.,.,/,62,
CO[C@H]1CN(C)C(=O)c2ccc(NC(=O)NC(C)C)cc2OC[C@@H](C)N(S(C)(=O)=O)C[C@@H]1C,.,.,43,.,/,.,
SMILES,PGC1a acetyl inh,F508del corr,DENV2 CPE rescue,FN deposit inh,Cneo AK release,Xi reactivation,others
C[C@H]1C[C@H]2[C@@H]3CCC4=CC(=O)C=C[C@]4(C)[C@@]3(Cl)[C@@H](O)C[C@]2(C)[C@@]1(O)C(=O)CO,.,.,.,.,.,.,
CCC(CO)Oc1cc(NCc2cccc(F)c2)c2ncn(C(C)C)c2c1 (stereo not drawn),/,.,117.6,.,.,.,
C[C@H](CO)N1C[C@H](C)[C@H](CN(C)Cc2ccc(C(=O)Nc3ccccc3N)cc2)Oc2ccc(NC(=O)Cc3ccccc3)cc2CC1=O,.,.,32,/,/,.,
Cc1noc(C)c1NC(=O)Nc1cccc2c1O[C@@H](CN(C)Cc1ccc(-c3ccccc3)cc1)[C@H](C)CN([C@H](C)CO)C2=O,.,.,38.7,/,.,.,
CC(=O)NC[C@@H]1[C@H](c2ccc(-c3ccccc3F)cc2)[C@@H](CO)N1C(=O)C1CC1,.,.,.,.,.,.,
CCNC(=O)[C@H]1[C@H](CO)[C@H]2Cn3c(ccc(-c4cccc(OC)c4)c3=O)[C@H]2N1C(=O)NC(C)C,.,.,31,/,.,.,
Cc1ccc(S(=O)(=O)N(C)C[C@@H]2Oc3cc(C#Cc4ccncc4)ccc3S(=O)(=O)N([C@H](C)CO)C[C@H]2C)cc1,?,.,.,.,.,.,C2C12 COX5a inh=.;AID743468=.
O=C(c1cccc(-c2cncc3nccn23)c1)N1CCOCC1,.,.,.,.,.,.,
Oc1[nH]c2ccc(Br)cc2c1N=NC(=S)N1CCOCC1,.,.,.,31.3,.,.,
CC(C)C[C@@H]1CC2=C(C(=O)OC(C)(C)O2)[C@H](CCc2ccccc2)O1,/,.,29,.,/,.,
CO[C@@H]1CN(C)C(=O)c2ccc(NC(=O)C3CC3)cc2OC[C@H](C)N(C(=O)CN(C)C)C[C@@H]1C,.,.,.,.,.,.,
CC(C)NC(=O)Nc1ccc2c(c1)CC(=O)N(C)C[C@@H](C)[C@H](CN(C)C(=O)NC(C)C)O2,/,/,/,.,/,.,

# Assay outcomes (PubChem BioAssay)
